ChEMBL document CHEMBL2384906, “Biological activity, design, synthesis and structure activity relationship of some novel derivatives of curcumin containing sulfonamides” (Eur J Med Chem, 2013)
Converted amounts (≈) assume the structure as drawn. The source made the active and inactive calls. The rule behind the calls is not given here.

Legend:
Bacillus cereus [1] = assay: Antimicrobial activity against Bacillus cereus MTCC 7350 assessed as diameter of inhibition zone at 80 uM after 24 hrs by Kirby -Baur disc diffusion method; type: functional
In short: (§1)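 Kirby-Bauer disc diffusion was used. Acetone stocks (160 µM) were serially doubled down to 80, 40 and 20 µM. 4 µL of each went onto 5 mm sterile paper discs, which were dried 30 min at 50 °C. Inoculum was 1.5 × 10⁸ CFU/mL diluted to 3 × 10² CFU/mL, and 50 µL was spread on Mueller-Hinton agar. After 24 h at 37 °C the inhibition-zone diameter was measured. Ciprofloxacin served as positive control.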

Trichoderma viride [2] = assay: Antifungal activity against Trichoderma viride MTCC 1107 after 48 hrs; type: functional; settings: MTCC 1107, 48 h
Staphylococcus aureus [3] = assay: Antimicrobial activity against Staphylococcus aureus ATCC 11632 assessed as diameter of inhibition zone at 40 uM after 24 hrs by Kirby -Baur disc diffusion method; type: functional; settings: ATCC 11632, 24 h, read-out: DIZ; in short: as §1
HepG2 = assay: Cytotoxicity against human HepG2 cells after 24 hrs by MTT assay; type: functional, cell-based
In short: (§2)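 The MTT assay seeded 5 × 10⁴ cells per well and grew them 24 h in RPMI 1640 with compound at 2.5–200 µM. Medium without cells was the blank and adriamycin the positive control. MTT was added for 4 h at 37 °C, formazan was solubilised, and absorbance was read at 570 nm. IC50 is the concentration that cuts viability 50% against untreated cells.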

Aspergillus flavus [4] = assay: Antifungal activity against Aspergillus flavus MTCC 1021 after 48 hrs; type: functional
Pseudomonas aeruginosa [5] = assay: Antimicrobial activity against Pseudomonas aeruginosa ATCC 15499 after 24 hrs by broth micro serial dilution method; type: functional; settings: ATCC 15499, 24 h
In short: (§3)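 This was broth microdilution in autoclaved Mueller-Hinton broth. 150 µL of compound per well was serially diluted […], and 50 µL of test organism was added. Plates were incubated 24 h at 37 °C and optical density was read.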

Aspergillus flavus [6] = assay: Antifungal activity against Aspergillus flavus MTCC 1021 assessed as zone of inhibition at 80 uM after 48 hrs by disc diffusion method; type: functional
In short: (§4)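 Spores from 4-day potato dextrose agar cultures, suspended in sterile water at 1.5 × 10⁵ CFU/mL. 0.2 mL was spread on potato dextrose agar. 5 mm filter-paper discs soaked with test compound were laid on the lawn. Incubation was 48 h at 28 °C, then the inhibition zone was measured in mm. Fluconazole was the positive control and acetone the negative control.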

Escherichia coli [7] = assay: Antimicrobial activity against Escherichia coli ATCC 35218 assessed as diameter of inhibition zone at 80 uM after 24 hrs by Kirby -Baur disc diffusion method; type: functional; settings: ATCC 35218, 24 h, read-out: DIZ; in short: as §1
Pseudomonas aeruginosa [8] = assay: Antimicrobial activity against Pseudomonas aeruginosa ATCC 15499 assessed as diameter of inhibition zone at 80 uM after 24 hrs by Kirby -Baur disc diffusion method; type: functional; in short: as §1
Aspergillus niger [9] = assay: Antifungal activity against Aspergillus niger MTCC 1108 assessed as zone of inhibition at 80 uM after 48 hrs by disc diffusion method; type: functional; in short: as §4
Salmonella typhi [10] = assay: Antimicrobial activity against Salmonella typhi ATCC 23564 after 24 hrs by broth micro serial dilution method; type: functional, Salmonella enterica subsp. enterica serovar Typhi; settings: Salmonella enterica, ATCC 23564, 24 h
Bacillus cereus [11] = assay: Antimicrobial activity against Bacillus cereus MTCC 7350 assessed as diameter of inhibition zone at 40 uM after 24 hrs by Kirby -Baur disc diffusion method; type: functional; in short: as §1
Staphylococcus aureus [12] = assay: Antimicrobial activity against Staphylococcus aureus ATCC 11632 assessed as diameter of inhibition zone at 20 uM after 24 hrs by Kirby -Baur disc diffusion method; type: functional; in short: as §1
Escherichia coli [13] = assay: Antimicrobial activity against Escherichia coli ATCC 35218 assessed as diameter of inhibition zone at 20 uM after 24 hrs by Kirby -Baur disc diffusion method; type: functional; in short: as §1
HeLa = assay: Cytotoxicity against human HeLa cells after 24 hrs by MTT assay; type: functional, cell-based; in short: as §2
HCT-116 = assay: Cytotoxicity against human HCT116 cells after 24 hrs by MTT assay; type: functional, cell-based; in short: as §2
Curvularia lunata [14] = assay: Antifungal activity against Curvularia lunata MTCC 581 assessed as zone of inhibition at 40 uM after 48 hrs by disc diffusion method; type: functional; settings: MTCC 581, 48 h, read-out: IZ; in short: as §4
Trichoderma viride [15] = assay: Antifungal activity against Trichoderma viride MTCC 1107 assessed as zone of inhibition at 40 uM after 48 hrs by disc diffusion method; type: functional; settings: MTCC 1107, 48 h, read-out: IZ; in short: as §4
Salmonella typhi [16] = assay: Antimicrobial activity against Salmonella typhi ATCC 23564 assessed as diameter of inhibition zone at 80 uM after 24 hrs by Kirby -Baur disc diffusion method; type: functional, Salmonella enterica subsp. enterica serovar Typhi; settings: Salmonella enterica, ATCC 23564, 24 h; read-out: DIZ
QG-56 = assay: Cytotoxicity against human QG56 cells after 24 hrs by MTT assay; type: functional, cell-based; in short: as §2
Curvularia lunata [17] = assay: Antifungal activity against Curvularia lunata MTCC 581 assessed as zone of inhibition at 20 uM after 48 hrs by disc diffusion method; type: functional; in short: as §4
Escherichia coli [18] = assay: Antimicrobial activity against Escherichia coli ATCC 35218 after 24 hrs by broth micro serial dilution method; type: functional; settings: ATCC 35218, 24 h; in short: as §3
Curvularia lunata [19] = assay: Antifungal activity against Curvularia lunata MTCC 581 assessed as zone of inhibition at 80 uM after 48 hrs by disc diffusion method; type: functional; settings: MTCC 581, 48 h, read-out: IZ; in short: as §4
Bacillus cereus [20] = assay: Antimicrobial activity against Bacillus cereus MTCC 7350 assessed as diameter of inhibition zone at 20 uM after 24 hrs by Kirby -Baur disc diffusion method; type: functional; in short: as §1
Escherichia coli [21] = assay: Antimicrobial activity against Escherichia coli ATCC 35218 assessed as diameter of inhibition zone at 40 uM after 24 hrs by Kirby -Baur disc diffusion method; type: functional; in short: as §1
Mus musculus = assay: Antiinflammatory activity in mouse assessed as inhibition of carrageenan-induced increase in paw volume at 200 mg/kg administered 1 hr prior to carrageenan challenge measured after 3 hrs relative to control; type: functional
In short: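 Mice were fasted 2 h and placed in groups of five. Controls received saline i.p. Phenylbutazone was given at 100 mg/kg i.p., curcumin at 200 mg/kg i.p., and derivatives at 200 mg/kg. After 1 h, 0.1 mL of 1% carrageenan in saline was injected subplantar into the right hind paw. Paw volume was followed by plethysmometer for 3 h, and % inhibition was calculated as (Vc − Vt)/Vc × 100.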

Salmonella typhi [22] = assay: Antimicrobial activity against Salmonella typhi ATCC 23564 assessed as diameter of inhibition zone at 40 uM after 24 hrs by Kirby -Baur disc diffusion method; type: functional
Aspergillus niger [23] = assay: Antifungal activity against Aspergillus niger MTCC 1108 after 48 hrs; type: functional
Curvularia lunata [24] = assay: Antifungal activity against Curvularia lunata MTCC 581 after 48 hrs; type: functional; settings: MTCC 581, 48 h
Staphylococcus aureus [25] = assay: Antimicrobial activity against Staphylococcus aureus ATCC 11632 assessed as diameter of inhibition zone at 80 uM after 24 hrs by Kirby -Baur disc diffusion method; type: functional; in short: as §1
Trichoderma viride [26] = assay: Antifungal activity against Trichoderma viride MTCC 1107 assessed as zone of inhibition at 80 uM after 48 hrs by disc diffusion method; type: functional; settings: MTCC 1107, 48 h, read-out: IZ; in short: as §4
Salmonella typhi [27] = assay: Antimicrobial activity against Salmonella typhi ATCC 23564 assessed as diameter of inhibition zone at 20 uM after 24 hrs by Kirby -Baur disc diffusion method; type: functional; settings: Salmonella enterica subsp. enterica serovar Typhi
Trichoderma viride [28] = assay: Antifungal activity against Trichoderma viride MTCC 1107 assessed as zone of inhibition at 20 uM after 48 hrs by disc diffusion method; type: functional; in short: as §4
Staphylococcus aureus [29] = assay: Antimicrobial activity against Staphylococcus aureus ATCC 11632 after 24 hrs by broth micro serial dilution method; type: functional; in short: as §3
Bacillus cereus [30] = assay: Antimicrobial activity against Bacillus cereus MTCC 7350 after 24 hrs by broth micro serial dilution method; type: functional; in short: as §3
[31] = ATCC 35218, 24 h, read-out: DIZ

| SMILES | MIC (Trichoderma viride [2]) [µM] | IC50 (HepG2) | MIC (Pseudomonas aeruginosa [5]) [µM] | inhibition zone (IZ) (Aspergillus flavus [6]) | zone of inhibition at 80 µM (Escherichia coli [7]) [mm] | diameter of the inhibition zone (DIZ) (Pseudomonas aeruginosa [8]) | inhibition zone (IZ) (Aspergillus niger [9]) | MIC (Salmonella typhi [10]) [µM] | IC50 (HeLa) | IC50 (HCT-116) | zone of inhibition at 40 µM (Curvularia lunata [14]) [mm] | zone of inhibition at 40 µM (Trichoderma viride [15]) [mm] | zone of inhibition at 80 µM (Salmonella typhi [16]) [mm] | IC50 (QG-56) | MIC (Escherichia coli [18]) [µM] | zone of inhibition at 80 µM (Curvularia lunata [19]) [mm] | inhibition in vivo at 200 mg/kg (Mus musculus) [%] | MIC (Aspergillus niger [23]) | MIC (Curvularia lunata [24]) [µM] | zone of inhibition at 80 µM (Trichoderma viride [26]) [mm] | also measured |
| --- | --- | --- | --- | --- | --- | --- | --- | --- | --- | --- | --- | --- | --- | --- | --- | --- | --- | --- | --- | --- | --- |
| COc1cc(/C=C/c2nn(-c3ccccc3)c(/C=C/c3ccc(O)c(OC)c3)c2/N=N/c2ccc(S(=O)(=O)Nc3nc(C)cc(C)n3)cc2)ccc1O | 20 (≈ 14.6 µg/mL) | > 100 µM | > 80 | inactive | 12 | inactive | inactive | > 80 | 50 µM | Not Active | 19 | 19 | 9 | 100 µM | > 80 | 22 | 37 | inactive | 20 (≈ 14.6 µg/mL) | 22 | zone of inhibition at 80 µM (Bacillus cereus [1]; MTCC 7350, 24 h, read-out: DIZ): 9 mm; zone of inhibition at 40 µM (Staphylococcus aureus [3]): 8 mm; MIC (Aspergillus flavus [4]): inactive; diameter of the inhibition zone (DIZ) (Bacillus cereus [11]): inactive; diameter of the inhibition zone (DIZ) (Staphylococcus aureus [12]): inactive; zone of inhibition at 20 µM (Escherichia coli [13]; [31]): 9 mm; zone of inhibition at 20 µM (Curvularia lunata [17]; MTCC 581, 48 h, read-out: IZ): 18 mm; diameter of the inhibition zone (DIZ) (Bacillus cereus [20]): inactive; zone of inhibition at 40 µM (Escherichia coli [21]; [31]): 11 mm; diameter of the inhibition zone (DIZ) (Salmonella typhi [22]; Salmonella enterica subsp. enterica serovar Typhi): inactive; zone of inhibition at 80 µM (Staphylococcus aureus [25]; ATCC 11632, 24 h, read-out: DIZ): 9 mm; diameter of the inhibition zone (DIZ) (Salmonella typhi [27]): inactive; zone of inhibition at 20 µM (Trichoderma viride [28]; MTCC 1107, 48 h, read-out: IZ): 18 mm; MIC (Staphylococcus aureus [29]; ATCC 11632, 24 h): > 80 µM; MIC (Bacillus cereus [30]; MTCC 7350, 24 h): > 80 µM |
| COc1cc(/C=C/c2noc(/C=C/c3ccc(O)c(OC)c3)c2/N=N/c2ccc(S(=O)(=O)Nc3ccccn3)cc2)ccc1O | 80 (≈ 50.1 µg/mL) | Not Active | > 80 | inactive | 10 | inactive | inactive | 80 (≈ 50.1 µg/mL) | Not Active | Not Active | 10 | 10 | 15 | Not Active | > 80 | 12 | 27.4 | inactive | > 80 | 12 | diameter of the inhibition zone (DIZ) (Bacillus cereus [1]): inactive; MIC (Aspergillus flavus [4]; MTCC 1021, 48 h): > 80 µM; diameter of the inhibition zone (DIZ) (Escherichia coli [13]): inactive; inhibition zone (IZ) (Curvularia lunata [17]): inactive; diameter of the inhibition zone (DIZ) (Escherichia coli [21]): inactive; zone of inhibition at 40 µM (Salmonella typhi [22]; Salmonella enterica, ATCC 23564, 24 h, read-out: DIZ): 9 mm; diameter of the inhibition zone (DIZ) (Staphylococcus aureus [25]): inactive; diameter of the inhibition zone (DIZ) (Salmonella typhi [27]): inactive; inhibition zone (IZ) (Trichoderma viride [28]): inactive; MIC (Staphylococcus aureus [29]): inactive; MIC (Bacillus cereus [30]): inactive |
